# Bioassay records deposited in PubChem by several laboratories.
# Calb biofilm kill = clotrimazole potentiators killing Candida biofilms, primary screen, with clotrimazole, Alamar Blue; 85,000 tested, 0.14% active; inhibition, % at 6 µM; C. albicans biofilm + clotrimazole;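 active = inhibition above 20%; inactive = inhibition below 20%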;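 note: preformed 24 hr biofilms exposed to compound for 48 hr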
# PostGolgi yeast = phenotypic screen on post-Golgi transport, primary screen | inhibition, % at 10 µM | 98,000 tested, 0.9% active | post-Golgi transport phenotypic cell assay;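 note: yeast cells grown in 1536-well plates; yeast grown about 18 h at 30C before absorbance read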
# Pyk2 oligo antag = antagonists of Pyk2 self-association, primary screen, Q293 cells, FERM NanoBiT luminescence, HTS; Protein-tyrosine kinase 2-beta (Homo sapiens), Q14289; active compounds read low; z-score (the deposit names both 25 µM and 10 µM); 99,000 tested, 0.83% active; AID 1347419, 2020;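 active = Z-score of -3 or lower, scaled per plate to the spread of control and sample wells; inactive = z-score above -3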;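 note: negative z-score means lost luminescence so less FERM oligomerization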
# Target sequence (Q14289 whole entry, looked up): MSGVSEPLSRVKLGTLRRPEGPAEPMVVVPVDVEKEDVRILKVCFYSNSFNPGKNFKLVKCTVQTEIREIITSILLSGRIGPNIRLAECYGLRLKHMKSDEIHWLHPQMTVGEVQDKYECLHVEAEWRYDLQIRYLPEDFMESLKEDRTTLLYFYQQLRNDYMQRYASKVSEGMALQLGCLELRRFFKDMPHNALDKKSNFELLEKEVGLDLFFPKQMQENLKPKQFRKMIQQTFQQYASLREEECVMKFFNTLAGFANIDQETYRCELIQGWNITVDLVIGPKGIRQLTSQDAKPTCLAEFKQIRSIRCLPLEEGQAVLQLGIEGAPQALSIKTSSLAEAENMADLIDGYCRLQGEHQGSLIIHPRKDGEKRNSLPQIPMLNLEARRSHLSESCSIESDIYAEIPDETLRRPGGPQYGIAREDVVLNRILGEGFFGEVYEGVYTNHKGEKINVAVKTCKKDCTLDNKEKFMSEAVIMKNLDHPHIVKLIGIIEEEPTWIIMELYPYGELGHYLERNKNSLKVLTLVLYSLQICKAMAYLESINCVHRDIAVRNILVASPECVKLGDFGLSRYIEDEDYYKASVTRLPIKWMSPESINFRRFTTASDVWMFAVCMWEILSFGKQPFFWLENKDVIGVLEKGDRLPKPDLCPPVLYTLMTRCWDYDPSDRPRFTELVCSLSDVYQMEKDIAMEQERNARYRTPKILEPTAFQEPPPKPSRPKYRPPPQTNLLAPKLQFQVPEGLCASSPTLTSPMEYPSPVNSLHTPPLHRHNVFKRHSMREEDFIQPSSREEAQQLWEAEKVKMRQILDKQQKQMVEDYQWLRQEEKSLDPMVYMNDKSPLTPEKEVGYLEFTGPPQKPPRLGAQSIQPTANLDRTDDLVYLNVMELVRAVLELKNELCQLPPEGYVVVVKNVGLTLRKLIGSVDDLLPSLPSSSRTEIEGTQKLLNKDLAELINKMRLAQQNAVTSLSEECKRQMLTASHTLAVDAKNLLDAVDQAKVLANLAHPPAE
# Ecoli WT expand = growth inhibitors of wild-type E. coli, primary screen, strain BW25113, expanded library, OD600 | OD600 absorbance | growth inhibition, % at 100 µM | 98,000 tested, 0.15% active | AID 710, 2007;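 active = growth inhibition above about 50% at one test dose, limit read from the data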;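 note: growth measured after 20 h incubation at 37 °C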
# PostGolgi ctrl = growth inhibition of yeast control strain, primary screen, counter-screen for post-Golgi transport modulator project; efflux-deficient yeast background strain, growth absorbance A615, 16 h; AID 738, 2007; inhibition, % at 10 µM; 98,000 tested, 5% active
# Ecoli tolC = growth inhibitors of E. coli tolC mutant, primary screen, strain BW25113 ΔtolC::kan, 384-well; OD615; AID 573, 2007; 65,000 tested, 2.2% active; growth inhibition, % at 10 µM (by protocol);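 active = growth inhibition at or above a cutoff equal to the mean over every tested compound plus 3 SD, cut at about 60% in these data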;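 note: growth measured after 20 h incubation at 37 °C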
#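 System: E. coli ΔtolC::kan strain BW25113; Buffer or medium: LB broth supplemented with 50 µg/mL kanamycin; Compound: 10 µM final, single dose; Incubation: bacterial growth with compound for 20 h at 37 °C; Signal: A615 absorbance measurement; Evaluation: growth inhibition in percent.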
# Numbers stand for hits; - = inactive; . = no result shown. This is a sample that favours compounds with a hit; in the whole collection about 6.5% have one here. Cut-off read from the data, not from the text of the source, unless noted: active = inhibition above about 30%; inactive = the rest.
SMILES,Calb biofilm kill,PostGolgi yeast,Pyk2 oligo antag,Ecoli WT expand,PostGolgi ctrl,Ecoli tolC
O=C1CSC(=S)N1Cc1cccnc1,-,-,-,65,-,-
CCOc1cc2c3c(c1)C1(Nc4ccccc4S1)C(=O)N3C(C)(C)CC2C (stereo not drawn),-,-,-,-,37.0,.
COc1ccc(-c2noc(C)c2-c2ccc3ccccc3n2)c(O)c1,-,-,-,-,49,96
O=C(NC1CC1)C1CCN(c2ncnc3c2sc2cccc(F)c23)CC1,.,-,.,-,-,.
COc1cnc(SCc2c(Cl)cccc2Cl)nc1Cl,.,-,-,-,34.1,.
CCCCOC(=O)Nc1cc(OC)c(Cl)cc1OC,-,-,-,-,-,-
Cn1c(C(=O)N2CCN(c3nc4ccccc4s3)CC2)cc2sccc21,-,-,-,-,45,-
O=C(CCC(=O)OCC(=O)c1ccc(Br)cc1)NC1CCCCC1,-,-,-,-,37,.
O=C1CSC(c2cn(-c3ccccc3)nc2-c2ccccc2)N1Cc1ccco1 (stereo not drawn),-,-,-,-,53.3,-
Cn1c(=O)oc2cc(S(=O)(=O)Nc3ccc4c(c3)OCCO4)ccc21,-,-,-,-,-,-
CC(C)COC(=O)C1[C@H]2C(=O)N(Cc3cccs3)C[C@]23C=C[C@H]1O3 (stereo partly drawn),-,-,-,-,-,-
COc1ccc(OCC(=O)Nc2sc3c(c2C(=O)NCC2CCCO2)CCC3)cc1 (stereo not drawn),.,-,-,-,-,.
Cc1ccc(C2CC(c3ccccc3Cl)n3nc(N)nc3N2)cc1 (stereo not drawn),-,-,.,-,40,-
N/C(=N\OC(=O)c1ccc(Cl)cc1)c1nonc1N,.,-,-,-,-,.
Cc1nc(-c2cccc(S(=O)(=O)N3CCCC(C)C3)c2)cs1 (stereo not drawn),-,-,-,-,-,.
Cc1ccc(SCc2[nH]nc3c2C2(C(=O)Nc4ccc([N+](=O)[O-])cc42)C(C#N)=C(N)O3)cc1 (stereo not drawn),.,-,-,-,36,.
COC(=O)C1=C(N)Oc2cc(C)oc(=O)c2C1c1ccncc1 (stereo not drawn),-,.,.,.,.,-
CCCSc1ncc(Cl)c(C(=O)Nc2ccc(S(=O)(=O)N3CC(C)OC(C)C3)cc2)n1 (stereo not drawn),-,39,-,-,-,.
CCn1c(COc2cccc3cccnc23)nnc1SCC(=O)O,-,-,.,-,-,-
CC(NC(=O)c1ccccc1NC(=O)CSc1nnnn1C)c1ccccc1 (stereo not drawn),-,-,-,-,33,.
Cc1noc(C)c1S(=O)(=O)N(CC(=O)N1CCCC1)c1ccc(C(C)C)cc1,-,-,.,-,-,-
Cc1ccc(Cn2ccc(NC(=O)c3cc(-c4ccc(Cl)cc4)on3)n2)cc1,.,-,-,-,-,-
O=[N+]([O-])c1cccnc1N1CCC(c2cc(-c3cccc(C(F)(F)F)c3)n[nH]2)CC1,-,-,-3.39,-,-,.
CCOC(=O)CN1C(=O)C(O)(CC(=O)c2ccco2)c2ccccc21 (stereo not drawn),-,-,-,-,-,-
Cc1ccccc1CSc1nnc(-c2ccco2)n1Cc1ccco1,-,-,-,-,39,-
SMILES,Calb biofilm kill,PostGolgi yeast,Pyk2 oligo antag,Ecoli WT expand,PostGolgi ctrl,Ecoli tolC
COc1cccc(-c2nn(C)c3sc(C(=O)Nc4ccc5c(c4)OCCO5)cc23)c1,-,-,-,-,36.8,-
COC(=O)c1cc(NS(=O)(=O)c2ccc3c(c2)CCC(=O)N3)cc(C(=O)OC)c1,-,-,-,-,-,-
Cc1cccc(NC(=O)C2CCN(c3nccc(C)n3)CC2)c1,-,-,-,-,-,-
O=C(CSc1ncnc2sc3c(c12)CCCC3)N1CCC(c2noc3ccc(F)cc23)CC1,-,-,-,-,-,-
Cc1ccc2cc(C#N)c(SCC(=O)N3CCCc4ccccc43)nc2c1C,.,-,-,-,-,.
Cc1cccc(N2CCN(CC(=O)Nc3nccs3)CC2)c1C,.,39,-,-,-,.
COC(=O)c1sc2cc(C(F)(F)F)cnc2c1-c1ccccc1,.,-,-,-,45,.
O=C1CCC(c2ccccc2)N1C(=O)c1cccnc1 (stereo not drawn),-,-,-,-,-,-
CCOC(=O)NC(=O)/C(C#N)=N\Nc1ccc(Cl)cc1,-,-,-,-,-,.
COC(=O)c1ccc(NC(=O)CN2C(=O)CNC2=O)cc1,.,-,-,-,-,.
CCC(C)NC(=O)CS(=O)Cc1nc(-c2ccccc2C)oc1C (stereo not drawn),-,-,.,-,-,-
Cc1nc(N2CCN(Cc3ccccc3)CC2)nc2c1C(=O)CC(c1ccco1)C2 (stereo not drawn),-,-,-,-,-,79
Cc1ccc(O)c(-c2cc(-c3ccccc3F)[nH]n2)c1,-,-,-,-,67,.
Cc1cc(C(c2ccc(C)o2)c2ccc(C)o2)c(O)c([N+](=O)[O-])c1,78,-,-,-,-,.
CCCCCNC(=O)Cc1cc(=O)[nH]c(=O)[nH]1,-,-,.,-,-,.
CCOC(=O)c1cccc(N2C(=O)C3C(C2=O)C2C=CC3C23CC3)c1 (stereo not drawn),-,-,-,-,-,.
CCc1cc2c(SCC(=O)c3ccc(Cl)s3)ncnc2s1,-,-,-,-,36,.
Cc1cc(C)c(NC(=O)CSc2nc3c(c(=O)n2C)SC(C)C3)c(C)c1 (stereo not drawn),-,-,.,-,31,-
CCC(C)n1ncn(-c2ccc(N3CCN(c4ccc(OC)cc4)CC3)cc2)c1=O (stereo not drawn),.,.,-,.,.,.
CC(C)c1ccc(CNC(=O)CSCC(=O)Nc2ccc3ccccc3c2)cc1,.,-,-,-,-,.
Cc1ccc(Cn2ncn3c(cc4ccccc43)c2=O)cc1,.,-,-,-,34.5,64.6
CCOc1cc(C)cc2oc(=O)cc(-c3ccccc3)c12,-,-,-,-,32,.
COCCN1C=C(C(=O)OC)C(c2cc(Br)c(OC)c(OC)c2)C(C(=O)OC)=C1,-,-,-3.4,-,-,-
CCOc1cc(/C=C2\C(=O)N(c3nc(-c4ccc(Br)cc4)cs3)N=C2c2ccccc2)ccc1O,-,-,-,-,31,.
Cc1cc(NC(=O)CN2CCC(n3nnc4cc(C(F)(F)F)ccc43)CC2)no1,-,-,-,-,-,-
SMILES,Calb biofilm kill,PostGolgi yeast,Pyk2 oligo antag,Ecoli WT expand,PostGolgi ctrl,Ecoli tolC
CCOc1ccc2nc(NCCCNS(=O)(=O)c3ccccc3)c(C#N)cc2c1,-,-,-,-,-,-
CC(=O)Nc1nc(C=C(Cl)Cl)cs1,-,-,-,-,33,-
Cc1ccc2cc(C#N)c(N3CCCN(C(=O)C4CCCO4)CC3)nc2c1C (stereo not drawn),-,-,-,-,-,-
CCCCC(=O)c1c(O)c2ccccc2oc1=O,.,-,-,-,-,99
CCOC(=O)C(NC(C)=O)C(OC(C)=O)c1cccc(N(CCO)CCO)c1 (stereo not drawn),-,-,-,-,-,-
O=C1c2cccc3c(Cl)ccc(c23)C(=O)N1O,-,-,-,-,34,-
Cc1cc(C)c2c(CN3CCN(CCO)CC3)cc(=O)oc2c1,-,-,-,-,-,-
CSCCC(NC(=O)c1ccccc1)C(=O)OCC(=O)Nc1ccc(C)c(Cl)c1 (stereo not drawn),.,-,-,-,31,.
Cc1ccc(C(=O)NCc2ccco2)cc1S(=O)(=O)N1CCCCC1,-,-,-,-,-,-
O=C(Cn1c(C(=O)N2CCN(C3CCCC3)CC2)cc2sccc21)c1ccccc1,-,-,-,-,-,-
